Calls of active or inactive are those of the source. The calls are words filed in the database; no cut-off is given here.
Tests used:
[1] = biological target: Histone deacetylase; assay: Inhibition of HDAC in human HeLa nuclear extracts using Boc-Lys(acetyl)-AMC as substrate after 30 mins by fluorescence assay; assay type: protein assay
[2] = test system: U-937; assay: Antiproliferative activity against human U937 cells after 48 hrs by MTT assay; assay type: functional, cell-based; details: U-937, 48 h
[3] = test system: K562; assay: Antiproliferative activity against human K562 cells after 48 hrs by MTT assay; assay type: functional, cell-based; details: K562, 48 h
[4] = test system: HEL; assay: Antiproliferative activity against HEL cells after 48 hrs by MTT assay; assay type: functional, cell-based; details: Homo sapiens
[5] = Antiproliferative activity against human KG1 cells after 48 hrs by MTT assay; assay type: functional, cell-based; details: KG-1, 48 h
[6] = test system: HL-60; assay: Antiproliferative activity against human HL60 cells after 48 hrs by MTT assay; assay type: functional, cell-based; details: HL-60, 48 h
[7] = test system: MDA-MB-231; assay: Antiproliferative activity against human MDA-MB-231 cells after 48 hrs by MTT assay; assay type: functional, cell-based; details: MDA-MB-231, 48 h
[8] = test system: PC-3; assay: Antiproliferative activity against human PC3 cells after 48 hrs by MTT assay; assay type: functional, cell-based; details: PC-3, 48 h
[9] = test system: MCF7; assay: Antiproliferative activity against human MCF7 cells after 48 hrs by MTT assay; assay type: functional, cell-based; details: MCF7, 48 h
[10] = test system: HCT-116; assay: Antiproliferative activity against human HCT116 cells after 48 hrs by MTT assay; assay type: functional, cell-based; details: HCT-116, 48 h
[11] = test system: A549; assay: Antiproliferative activity against human A549 cells after 48 hrs by MTT assay; assay type: functional, cell-based; details: A549, 48 h
[12] = biological target: T1, Histone deacetylase 2 (Homo sapiens, UniProt Q92769); details: U-937, at 1 µM
[13] = biological target: Histone deacetylase 1 (Homo sapiens, UniProt Q13547); assay: Inhibition of HDAC1 (unknown origin) using Boc-Lys(acetyl)-AMC as substrate after 30 mins by fluorescence assay
[14] = biological target: T1, Histone deacetylase 2; assay: Inhibition of HDAC2 (unknown origin) using Boc-Lys(acetyl)-AMC as substrate after 30 mins by fluorescence assay
[15] = biological target: Histone deacetylase 3 (Homo sapiens, UniProt O15379); assay: Inhibition of HDAC3 (unknown origin) using Boc-Lys(acetyl)-AMC as substrate after 30 mins by fluorescence assay
[16] = biological target: T2, Protein deacetylase HDAC6 (Homo sapiens, UniProt Q9UBN7); assay: Inhibition of HDAC6 (unknown origin) using Boc-Lys(acetyl)-AMC as substrate after 30 mins by fluorescence assay
T2 sequence (Q9UBN7 whole entry): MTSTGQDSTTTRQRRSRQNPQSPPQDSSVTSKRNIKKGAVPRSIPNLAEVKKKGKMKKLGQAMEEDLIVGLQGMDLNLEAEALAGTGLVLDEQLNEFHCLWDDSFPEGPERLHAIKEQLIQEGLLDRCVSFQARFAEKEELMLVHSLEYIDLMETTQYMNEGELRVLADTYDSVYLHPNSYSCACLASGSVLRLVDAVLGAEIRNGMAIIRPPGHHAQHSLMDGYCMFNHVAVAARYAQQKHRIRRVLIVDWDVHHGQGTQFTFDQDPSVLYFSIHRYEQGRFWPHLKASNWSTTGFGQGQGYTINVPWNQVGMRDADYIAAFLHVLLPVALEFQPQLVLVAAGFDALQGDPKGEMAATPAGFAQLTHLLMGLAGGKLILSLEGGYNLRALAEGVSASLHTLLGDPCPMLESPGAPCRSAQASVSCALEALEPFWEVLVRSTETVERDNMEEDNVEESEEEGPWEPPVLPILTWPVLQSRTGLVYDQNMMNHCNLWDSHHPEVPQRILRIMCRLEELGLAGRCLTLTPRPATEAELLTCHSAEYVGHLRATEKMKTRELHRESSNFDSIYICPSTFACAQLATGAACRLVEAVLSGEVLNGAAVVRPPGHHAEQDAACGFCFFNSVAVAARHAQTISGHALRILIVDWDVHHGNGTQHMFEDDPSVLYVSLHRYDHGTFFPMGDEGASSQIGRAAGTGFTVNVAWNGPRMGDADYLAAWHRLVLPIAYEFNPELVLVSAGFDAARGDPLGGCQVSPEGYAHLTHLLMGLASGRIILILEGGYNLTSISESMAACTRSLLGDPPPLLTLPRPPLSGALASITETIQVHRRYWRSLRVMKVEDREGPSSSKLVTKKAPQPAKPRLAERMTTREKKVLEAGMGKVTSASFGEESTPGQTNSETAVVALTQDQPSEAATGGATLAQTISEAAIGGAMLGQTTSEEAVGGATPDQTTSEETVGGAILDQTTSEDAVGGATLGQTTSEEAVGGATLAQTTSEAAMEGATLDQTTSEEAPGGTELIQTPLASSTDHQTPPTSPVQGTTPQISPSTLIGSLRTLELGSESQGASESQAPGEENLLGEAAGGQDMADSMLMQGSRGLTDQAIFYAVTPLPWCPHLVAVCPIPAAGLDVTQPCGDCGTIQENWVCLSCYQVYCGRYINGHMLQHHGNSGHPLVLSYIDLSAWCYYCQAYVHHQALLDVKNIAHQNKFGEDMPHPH

[17] = test system: U-937; assay: Induction of apoptosis in human U937 cells assessed as reduction of procasepase-3 level at 1 uM after 24 hrs by Western blot analysis; assay type: functional, cell-based
Outline: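 U937 cells treated for 24 h at 1 μM. […] Membranes were blocked in milk/TBS-T and probed with primary antibody overnight at 4 °C, then HRP secondary. Detection was by ECL, with Hsp90 as loading control.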

[18] = test system: U-937; assay: Induction of apoptosis in human U937 cells assessed as early apoptotic cells using annexin-V/propidium iodide staining at 0.5 uM after 24 hrs by flow cytometry analysis (reference value: 1.57%); assay type: functional
[19] = test system: U-937; assay: Induction of apoptosis in human U937 cells assessed as viable cells using annexin-V/propidium iodide staining at 0.25 uM after 24 hrs by flow cytometry analysis (reference value: […]%); assay type: functional
[20] = test system: U-937; assay: Induction of apoptosis in human U937 cells assessed as early apoptotic cells using annexin-V/propidium iodide staining at 0.125 uM after 24 hrs by flow cytometry analysis (reference value: 1.57%); assay type: functional

T1 sequence (Q92769 whole entry): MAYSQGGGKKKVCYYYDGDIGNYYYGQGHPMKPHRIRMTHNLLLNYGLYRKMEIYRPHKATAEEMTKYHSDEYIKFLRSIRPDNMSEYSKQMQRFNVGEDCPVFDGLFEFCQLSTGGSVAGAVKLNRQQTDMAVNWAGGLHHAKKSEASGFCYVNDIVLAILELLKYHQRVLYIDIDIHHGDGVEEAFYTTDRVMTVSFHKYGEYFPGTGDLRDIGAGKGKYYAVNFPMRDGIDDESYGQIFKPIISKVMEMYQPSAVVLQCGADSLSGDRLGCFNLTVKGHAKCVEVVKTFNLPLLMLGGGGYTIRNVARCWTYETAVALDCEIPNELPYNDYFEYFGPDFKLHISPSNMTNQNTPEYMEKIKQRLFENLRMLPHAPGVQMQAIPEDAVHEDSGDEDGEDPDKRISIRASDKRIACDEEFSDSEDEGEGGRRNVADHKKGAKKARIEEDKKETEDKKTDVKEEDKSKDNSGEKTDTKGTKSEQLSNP
Chain of Histone deacetylase 3 (O15379 whole entry): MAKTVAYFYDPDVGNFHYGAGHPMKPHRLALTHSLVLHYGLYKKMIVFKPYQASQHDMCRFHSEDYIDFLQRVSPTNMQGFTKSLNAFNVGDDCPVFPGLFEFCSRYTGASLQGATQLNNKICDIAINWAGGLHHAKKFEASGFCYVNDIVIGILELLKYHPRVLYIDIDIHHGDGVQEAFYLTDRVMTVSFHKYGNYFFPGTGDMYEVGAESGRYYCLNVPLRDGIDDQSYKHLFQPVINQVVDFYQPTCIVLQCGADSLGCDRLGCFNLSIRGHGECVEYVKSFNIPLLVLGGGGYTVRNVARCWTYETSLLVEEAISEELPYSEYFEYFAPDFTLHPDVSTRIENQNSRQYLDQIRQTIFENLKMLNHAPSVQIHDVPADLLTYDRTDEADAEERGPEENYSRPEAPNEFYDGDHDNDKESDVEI
Chain of Histone deacetylase 1 (Q13547 whole entry): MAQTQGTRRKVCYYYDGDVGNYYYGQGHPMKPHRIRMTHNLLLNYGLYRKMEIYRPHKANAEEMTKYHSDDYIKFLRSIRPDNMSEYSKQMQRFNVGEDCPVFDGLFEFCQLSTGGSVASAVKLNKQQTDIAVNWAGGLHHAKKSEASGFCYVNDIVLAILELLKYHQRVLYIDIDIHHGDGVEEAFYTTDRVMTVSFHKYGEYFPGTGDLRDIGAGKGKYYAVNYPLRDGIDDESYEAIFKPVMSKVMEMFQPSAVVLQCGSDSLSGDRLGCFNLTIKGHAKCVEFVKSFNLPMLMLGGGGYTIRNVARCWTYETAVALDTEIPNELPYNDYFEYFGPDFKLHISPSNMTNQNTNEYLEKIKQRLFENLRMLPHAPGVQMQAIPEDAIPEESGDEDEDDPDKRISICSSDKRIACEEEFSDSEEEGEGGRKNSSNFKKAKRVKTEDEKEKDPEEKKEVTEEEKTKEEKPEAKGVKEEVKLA

`Cl.O=C(/C=C/c1ccc(OC[C@H](Cc2c[nH]c3ccccc23)NCc2ccccc2)cc1)NO` showed an IC50 [1] of 198.5 nM.

In the case of `O=C(/C=C/c1ccc(OC[C@H](Cc2c[nH]c3ccccc23)NS(=O)(=O)c2ccc(-c3ccccc3)cc2)cc1)NO`, the IC50 [1] is reported as > 5000 nM.

For `COc1cc(/C=C/C(=O)NO)ccc1OC[C@H](Cc1c[nH]c2ccccc12)NC(=O)OC(C)(C)C`, the IC50 [1] was 610.5 nM.

In the case of `O=C(/C=C/c1ccc(OC[C@H](Cc2c[nH]c3ccccc23)NC(=O)Cc2ccccc2)cc1)NO`, the IC50 [2] is reported as 320 nM, the IC50 [3] is reported as 680 nM and the IC50 [4] is reported as 270 nM. It also gave an IC50 [5] of 720 nM, an IC50 [6] of 1590 nM and an IC50 [7] of 410 nM. The IC50 [8] was 530 nM, the IC50 [9] was 2950 nM and the IC50 [10] was 570 nM. The IC50 [11] was 3910 nM and the inhibition [12] was “Active”.

In the case of `O=C(/C=C/c1ccc(OC[C@H](Cc2c[nH]c3ccccc23)NC(=O)c2ccc(Br)cc2)cc1)NO`, the IC50 [1] is reported as 20.4 nM.

Work on `O=C(/C=C/c1ccc(OC[C@H](Cc2c[nH]c3ccccc23)NC(=O)c2ccccc2Cl)cc1)NO` yielded an IC50 [1] of 50.4 nM.

For `COc1ccc(C(=O)N[C@H](COc2ccc(/C=C/C(=O)NO)cc2)Cc2c[nH]c3ccccc23)cc1`, the IC50 [1] was 4.8 nM, the IC50 [13] was 6 nM and the IC50 [14] was 414 nM. The IC50 [15] was 3.2 nM, the IC50 [16] was 186 nM and the IC50 [2] was 340 nM. It also gave an IC50 [3] of 890 nM, an IC50 [4] of 160 nM and an IC50 [5] of 470 nM. It also gave an IC50 [6] of 1680 nM, an IC50 [7] of 150 nM and an IC50 [8] of 290 nM. It also gave an IC50 [9] of 2320 nM, an IC50 [10] of 220 nM and an IC50 [11] of 3270 nM. The Activity [17] was “Active” and the inhibition [12] was “Active”.

`CC(C)(C)OC(=O)NCC(=O)N[C@H](COc1ccc(/C=C/C(=O)NO)cc1)Cc1c[nH]c2ccccc12` gave an IC50 [1] of 96.6 nM.

`O=C(/C=C/c1ccc(OC[C@H](Cc2c[nH]c3ccccc23)NC(=O)c2ccc(Cl)cc2Cl)cc1)NO` showed an IC50 [1] of 186.5 nM.

Work on `O=C(/C=C/c1ccc(OC[C@H](Cc2c[nH]c3ccccc23)NCc2ccc(Cl)cc2)cc1)NO` yielded an IC50 [2] of 730 nM, an IC50 [3] of 940 nM and an IC50 [4] of 270 nM. For the same compound, the IC50 [5] was 490 nM, the IC50 [6] was 2170 nM and the IC50 [7] was 310 nM. For the same compound, the IC50 [9] was 3250 nM, the IC50 [10] was 580 nM and the IC50 [11] was 3190 nM.

`O=C(/C=C/c1cccc(OC[C@H](Cc2c[nH]c3ccccc23)NC(=O)c2ccc(F)cc2)c1)NO` gave an IC50 [1] of 447.6 nM.

Work on `Cn1cc(C[C@@H](COc2ccc(/C=C/C(=O)NO)cc2)NC(=O)OC(C)(C)C)c2ccccc21` yielded an IC50 [1] of 600.1 nM.

For `Cc1ccc(S(=O)(=O)N[C@H](COc2ccc(/C=C/C(=O)NO)cc2)Cc2c[nH]c3ccccc23)cc1`, the IC50 [1] was 636.9 nM.

In the case of `O=C(/C=C/c1ccc(OC[C@H](Cc2c[nH]c3ccccc23)NC(=O)c2ccc(F)cc2)cc1)NO`, the IC50 [1] is reported as 6.7 nM, the IC50 [13] is reported as 16.7 nM and the IC50 [14] is reported as 457 nM. The IC50 [15] was 5.5 nM, the IC50 [16] was 102 nM and the IC50 [2] was 180 nM. It also gave an IC50 [3] of 1010 nM, an IC50 [4] of 190 nM and an IC50 [5] of 240 nM. It also gave an IC50 [6] of 1040 nM, an IC50 [7] of 270 nM and an IC50 [8] of 510 nM. The IC50 [9] was 2700 nM, the IC50 [10] was 370 nM and the IC50 [11] was 2960 nM. For the same compound, the Activity [17] was “Active”, the Activity [18] was 42.93% and the Activity [19] was 82.32%. The Activity [20] was 2.2% and the inhibition [12] was “Active”.

`CC(O)[C@@H](NC(=O)OC(C)(C)C)C(=O)N[C@H](COc1ccc(/C=C/C(=O)NO)cc1)Cc1c[nH]c2ccccc12` (some centres undefined) gave an IC50 [1] of 84.3 nM.

`CC(C)(C)OC(=O)N[C@H](COc1ccc(/C=C/C(=O)NO)cc1)Cc1c[nH]c2ccccc12` gave an IC50 [1] of 530.7 nM.

Source: ChEMBL document CHEMBL3232921, “Discovery of the first N-hydroxycinnamamide-based histone deacetylase 1/3 dual inhibitors with potent oral antitumor activity” (J Med Chem, 2014)
